The results in this text go back to ChEMBL document CHEMBL4196080, “Identification of small-molecule inhibitors of USP2a” (Eur J Med Chem, 2018).

Assay [1] deals with T1, Ubiquitin carboxyl-terminal hydrolase 2 (Homo sapiens, UniProt O75604).
T1 sequence (O75604 whole entry): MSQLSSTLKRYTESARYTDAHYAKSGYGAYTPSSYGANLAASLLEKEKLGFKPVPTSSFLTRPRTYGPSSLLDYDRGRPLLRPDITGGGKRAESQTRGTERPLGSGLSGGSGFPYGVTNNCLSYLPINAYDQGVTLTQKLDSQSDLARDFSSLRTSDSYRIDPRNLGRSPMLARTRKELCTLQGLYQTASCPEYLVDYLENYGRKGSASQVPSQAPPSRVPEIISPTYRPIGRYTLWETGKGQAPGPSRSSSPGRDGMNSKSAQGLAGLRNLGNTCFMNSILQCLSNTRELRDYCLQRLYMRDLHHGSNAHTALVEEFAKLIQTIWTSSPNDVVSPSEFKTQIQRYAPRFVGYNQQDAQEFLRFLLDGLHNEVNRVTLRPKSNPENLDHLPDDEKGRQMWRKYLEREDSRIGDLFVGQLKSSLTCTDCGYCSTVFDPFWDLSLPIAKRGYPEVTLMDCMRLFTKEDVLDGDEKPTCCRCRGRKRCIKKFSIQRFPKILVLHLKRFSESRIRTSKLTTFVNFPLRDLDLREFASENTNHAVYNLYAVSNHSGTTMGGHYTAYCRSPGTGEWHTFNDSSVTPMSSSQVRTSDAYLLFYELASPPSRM
The assay is described as follows: (§1) Inhibition of human USP2a (258 to 605 residues) expressed in Escherichia coli BL21(DE3) using Ub-AMC as substrate incubated for 30 mins measured at 30 secs interval by fluorescence assay. In short, it runs like this: (§2)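 USP2a purified by Ni-chelate, Q-Sepharose flow-through and gel filtration in PBS pH 7.4 with 5 mM DTT. Enzyme at 10 nM in 50 mM Tris/HCl pH 7.5, 1 mM EDTA, 1 mM MgCl2, preincubated 30 min with compound. Ub-AMC 500 nM then added. Fluorescence (ex 355/em 460 nm) read every 30 s. Turbidity checked at 600 nm. Excess wild-type ubiquitin served as positive control. Percent inhibition was fitted to dose-response curves.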

Assay [2] concerns the target T2, Ubiquitin carboxyl-terminal hydrolase 2 (Homo sapiens) (UniProt O75604).
T2 sequence (whole entry): T1 sequence (O75604 whole entry)
The assay is described as follows: (§3) Binding affinity to 15N-Gly/Cys/Ser/Trp-labeled human USP2a expressed in Escherichia coli BL21(DE3) assessed as change in chemical shift by NMR method. In outline:
(§4)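 Selectively 15N-Gly/Cys/Ser/Trp-labeled USP2a from gel filtration in PBS pH 7.4 with 5 mM DTT, with 10% D2O added for lock. Ligand stock was 50 mM in d6-DMSO. Titration run in three steps at protein:compound ratios 1:1, 1:5 and 1:15. Binding followed as cross-peak shifts.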

The target of assay [3] is T1, Ubiquitin carboxyl-terminal hydrolase 2. Described as §3. In outline:
as §4

In assay [4] the target is T2, Ubiquitin carboxyl-terminal hydrolase 2 (Homo sapiens). The assay is described as follows: Inhibition of human USP2a (258 to 605 residues) expressed in Escherichia coli BL21(DE3) at 2000 uM using Ub-AMC as substrate incubated for 30 mins measured at 30 secs interval by fluorescence assay. In outline: as §2
Assay [5] shares this target. The assay can be described thus: Inhibition of USP2a in human HCT116 cells assessed as downregulation of cycline D1 expression at 20 uM after 48 hrs by Western blot analysis. The format is cell-based. In outline:
(§5)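 HCT 116 and MCF-7 cells were exposed to 20 μM compound or an equivalent DMSO portion and cultured for 48 h. Cyclin D1 levels were then assessed by western blot.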

For assay [6] the target is unchanged. The assay can be described thus: Inhibition of USP2a in human MCF7 cells assessed as downregulation of cycline D1 expression at 20 uM after 48 hrs by Western blot analysis. The format is cell-based. In outline:
as §5

In assay [7] the target is Ubiquitin carboxyl-terminal hydrolase 7 (Homo sapiens) (UniProt Q93009). The assay can be described thus: Inhibition of human USP7 (208 to 561 residues) catalytic domain expressed in Escherichia coli BL21(DE3) at 10 to 2000 uM using Ub-AMC as substrate incubated for 30 mins measured at 30 secs interval by fluorescence assay. In short, it runs like this:
(§6)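 GST-tagged USP7 catalytic domain (208-561) was expressed at 16 °C overnight. Tag removed with PreScission protease, then purified by Q-Sepharose, Mono Q and gel filtration in 50 mM Tris/HCl, 150 mM NaCl, 2 mM DTT. Activity measured by Ub-AMC hydrolysis (500 nM substrate, ex 355/em 460 nm, 30 s reads) after 30 min preincubation with compound. Values are mean ± SD.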

The target in assay [8] is T2, Ubiquitin carboxyl-terminal hydrolase 2 (Homo sapiens). The description is as §1. In short, it runs like this:
as §2

Assay [9] deals with Ubiquitin carboxyl-terminal hydrolase 7 (Homo sapiens) (UniProt Q93009). The assay is described as follows: Inhibition of human USP7 (208 to 561 residues) catalytic domain expressed in Escherichia coli BL21(DE3) at 10 uM using Ub-AMC as substrate incubated for 30 mins measured at 30 secs interval by fluorescence assay. In short, it runs like this: as §6
Chain of Ubiquitin carboxyl-terminal hydrolase 7 (Homo sapiens) (Q93009 whole entry, looked up, the tested form may be a part): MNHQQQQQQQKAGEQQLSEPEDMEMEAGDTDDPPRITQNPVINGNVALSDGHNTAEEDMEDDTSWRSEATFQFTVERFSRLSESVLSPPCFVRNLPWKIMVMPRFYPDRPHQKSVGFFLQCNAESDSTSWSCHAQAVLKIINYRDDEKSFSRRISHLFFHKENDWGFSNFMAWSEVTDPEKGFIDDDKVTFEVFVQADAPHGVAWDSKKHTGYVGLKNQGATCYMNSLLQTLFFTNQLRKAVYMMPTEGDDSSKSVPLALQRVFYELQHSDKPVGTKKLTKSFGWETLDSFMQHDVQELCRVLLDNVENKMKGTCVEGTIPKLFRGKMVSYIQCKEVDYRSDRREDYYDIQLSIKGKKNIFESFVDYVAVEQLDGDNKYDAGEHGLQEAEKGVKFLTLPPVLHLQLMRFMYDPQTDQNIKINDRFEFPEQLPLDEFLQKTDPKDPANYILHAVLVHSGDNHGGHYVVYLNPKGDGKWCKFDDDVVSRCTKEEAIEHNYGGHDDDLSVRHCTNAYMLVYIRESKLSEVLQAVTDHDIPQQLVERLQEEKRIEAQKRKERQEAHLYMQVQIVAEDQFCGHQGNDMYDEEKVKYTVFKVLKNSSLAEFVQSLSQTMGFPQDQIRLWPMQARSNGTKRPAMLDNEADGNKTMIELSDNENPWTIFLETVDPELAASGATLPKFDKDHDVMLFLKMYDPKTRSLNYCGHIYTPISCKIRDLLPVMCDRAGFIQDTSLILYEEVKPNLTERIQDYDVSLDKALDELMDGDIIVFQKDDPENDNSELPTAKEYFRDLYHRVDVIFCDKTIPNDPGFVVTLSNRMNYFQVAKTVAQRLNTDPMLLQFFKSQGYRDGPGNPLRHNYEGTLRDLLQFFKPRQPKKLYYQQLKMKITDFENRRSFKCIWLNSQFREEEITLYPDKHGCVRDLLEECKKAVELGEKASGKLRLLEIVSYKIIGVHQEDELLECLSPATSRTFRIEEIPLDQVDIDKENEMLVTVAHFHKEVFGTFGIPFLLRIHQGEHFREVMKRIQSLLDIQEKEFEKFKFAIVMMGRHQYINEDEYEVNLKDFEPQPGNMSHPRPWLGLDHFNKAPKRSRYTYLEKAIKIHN

Active and inactive are the calls of the source. No cut-off for these calls is given here.

As a reminder, the IC50 is the midpoint of a concentration-inhibition curve. `Cc1c(CO)cnn1-c1ccccc1`: the IC50 result in [1] is “Not Active”. On the same count and under the same terms, the result for `Cl.NCc1ccc(Cc2cccs2)cc1` reads “Not Active”.

Regarding `Cc1cc(C#N)cc(C)c1O`, the IC50 in assay [1] (read-out: IC50) was over 5000 µM. Same read-out and setting: the result for `NC(=O)c1c(N)sc2c1CCCC2` reads 8.7 µM. As to `Nc1ccc(-c2cnco2)cc1`, in assay [2], the result was inactive. Regarding `CC(Oc1ccc(C#N)cc1)C(=O)OCc1cc(-c2cccs2)on1` (stereo unspecified), in assay [1] (read-out: IC50), the IC50 is over 50 µM. Regarding `CSc1nnc(-n2cccc2)s1`, in [2], the result was inactive. Broadly, the Kd is the free concentration of one partner at which half of the binding sites on the other are occupied at equilibrium, for simple one-to-one binding. In the case of `OCc1cc(-c2cccs2)on1`, in assay [3], the Kd was determined as 900 µM. The half-maximal inhibitory concentration (IC50) in assay [1] (read-out: IC50) was found to be 1300 µM. Besides, the inhibition result in assay [4] was “Active”. Besides, the inhibition result in [5], in [6] and in assay [7] was “inactive” throughout. Turning to `O=C(O)c1cc(-c2cccs2)on1`, in assay [1], the 50% inhibitory concentration (IC50) result was “Not Active”. Same read-out and setting: the result for `O=C(O)CNC(=O)c1cc(-c2cccs2)on1` reads “Not Active”. Consider `NCc1ccc(-c2csnn2)cc1`, for which, in assay [1] (read-out: IC50), the concentration for half-maximal inhibition (IC50) is over 5000 µM.

For `O=C(OCc1cc(-c2cccs2)on1)c1ccc(S(=O)(=O)N2CCOCC2)cc1`, the concentration for half-maximal inhibition (IC50) entry in [1] is “Not Active”. Still for that read-out and setting: the result for `COc1ccc(N2CC(C(=O)OCc3cc(-c4cccs4)on3)CC2=O)cc1` (stereo unspecified) reads “Not Active”.

Turning to `COc1ccc2c(c1)CCCC2=O`, in assay [2], the result was inactive.

As for `NC(=O)c1c(NC(=O)COCc2cc(-c3cccs3)on2)sc2c1CCCC2`, the half-maximal inhibitory concentration (IC50) in assay [1] (read-out: IC50) came to 3.3 µM. For the same compound, the inhibition entry in assay [8] is “Dose-dependent effect”. For the same compound, the inhibition result in assay [9] is “inactive”. Also, the inhibition result in [5] and in [6] was “Active” in each case. As to `O=C(O)COCc1cc(-c2cccs2)on1`, the IC50 entry in [1] was “Not Active”. On the same count and under the same terms, the result for `CC(C)(C)OC(=O)CNC(=O)c1cc(-c2cccs2)on1` reads “Not Active”. On to `COC(=O)c1ccc2cc[nH]c2c1`, for which, in assay [2], the result was inactive. Consider `CN1CCOc2cc(C#N)ccc21`, for which, in assay [1], the half-inhibitory concentration (IC50) result was “Not Active”. For the compound `Nc1cc(-c2ccccc2)n[nH]1`, the outcome in assay [2] was inactive. For the same compound, the IC50 in assay [1] (read-out: IC50) is over 5000 µM. For the compound `CCCn1nc(C(=O)OCc2cc(-c3cccs3)on2)c2ccccc2c1=O`, the IC50 in [1] (read-out: IC50) is over 100 µM.
